# Assay results pooled from the literature.
# Lines come from different studies, so protocols differ.
# Target: Mitogen-activated protein kinase kinase kinase 11 (MAP3K11, Homo sapiens, UniProt Q16584)
Compound,test,setting,remaining binding
CC1CCCN1c1nccc(-c2cnn3ncccc23)n1 (centres unmarked),binding,1 µM,100%
O=C(NCc1ncc(C(F)(F)F)cc1Cl)c1ccc2c(c1)C1(CCS(=O)(=O)CC1)[C@H](C1CC1)N2S(=O)(=O)c1ccc(F)cc1,"cell-free assay, competition with immobilised ligand",1 µM,100%
COc1cnc(Nc2cccc(S(N)(=O)=O)c2)nc1N1CCN(c2ccccc2)C(=O)C1,"binding, competition with immobilised ligand",1 µM,100%
O=c1nc(-c2ccccn2)sc2ccccc12,"binding, competition with immobilised ligand",1 µM,100%
Cc1cnc(Nc2ccc(C(=O)N3CCC(N4CCCC4)CC3)cc2)nc1-c1cc2ccccc2s1,"binding, competition with immobilised ligand",1 µM,13%
CN(CCCC(F)(F)F)c1nccc(-c2cnn3ncccc23)n1,binding,1 µM,75%
Cc1c(NC(=O)c2cc(C(N)=O)nc3cc(F)ccc23)c(C(F)(F)F)nn1Cc1ccc(C#N)cc1,"cell-free assay, competition with immobilised ligand",1 µM,100%
Nc1ncc2c(n1)-c1c([nH]c3ccc(C#CC4CC4)cc13)CCCC2,"binding, competition with immobilised ligand",1 µM,97%
O=C(c1ccc(Nc2nccc(-c3cc4ccccc4s3)n2)cc1)N1CCC(N2CCCC2)CC1,"binding, competition with immobilised ligand",1 µM,57%
COc1ncc2cc3ccccc3nc2c1C#N,"cell-free assay, competition with immobilised ligand",5 µM,86%
C[C@@H]1CN(c2cc(-c3nn(C)c4ccc(OC5(C)CC5)cc34)ncn2)C[C@H](C)O1,"cell-free assay, competition with immobilised ligand",1 µM,100%
N[C@@H]1CCN(c2nccc(-c3cnn4ncccc34)n2)C1,binding,1 µM,99%
COc1cnc(Nc2cccc(S(N)(=O)=O)c2)nc1N1CCN(c2ccccc2)CC1,"binding, competition with immobilised ligand",1 µM,76%
CN(C)c1nccc(-c2cnn3ncccc23)n1,binding,1 µM,98%
C[C@@]1(Cc2ccc(C#N)cc2)C(=O)N(c2cc(Cl)cc(Cl)c2)c2ncc(C(=O)NC3(c4nc(C5CCC5)no4)CC3)n21,"cell-free assay, competition with immobilised ligand",1 µM,100%
O=C(c1ccc(Nc2ncc(Cl)c(-c3cc4ccccc4s3)n2)cc1)N1CCC(N2CCCC2)CC1,"binding, competition with immobilised ligand",1 µM,11%
C[C@@H]1CCN(c2nccc(-c3cnn4ncccc34)n2)C1,binding,1 µM,100%
O=C(Nc1c[nH]nc1C(=O)NC1CCNCC1)c1cc(F)cc(F)c1,"binding, competition with immobilised ligand",1 µM,99%
Cc1cnn2ncc(-c3ccnc(N(C)C)n3)c2c1,binding,1 µM,100%
C[C@H](c1cccc(C#N)c1)n1cc(Cl)cc(C(N)=O)c1=N,"cell-free assay, competition with immobilised ligand",1 µM,100%
